{"source": "paper PMC9924264", "about": "(Journal of Medicinal Chemistry, 2023)", "key": {"BMPR2": {"target": "T1, BMPR2 (Homo sapiens, UniProt Q13873)", "T1 sequence (Q13873 27-1038)": "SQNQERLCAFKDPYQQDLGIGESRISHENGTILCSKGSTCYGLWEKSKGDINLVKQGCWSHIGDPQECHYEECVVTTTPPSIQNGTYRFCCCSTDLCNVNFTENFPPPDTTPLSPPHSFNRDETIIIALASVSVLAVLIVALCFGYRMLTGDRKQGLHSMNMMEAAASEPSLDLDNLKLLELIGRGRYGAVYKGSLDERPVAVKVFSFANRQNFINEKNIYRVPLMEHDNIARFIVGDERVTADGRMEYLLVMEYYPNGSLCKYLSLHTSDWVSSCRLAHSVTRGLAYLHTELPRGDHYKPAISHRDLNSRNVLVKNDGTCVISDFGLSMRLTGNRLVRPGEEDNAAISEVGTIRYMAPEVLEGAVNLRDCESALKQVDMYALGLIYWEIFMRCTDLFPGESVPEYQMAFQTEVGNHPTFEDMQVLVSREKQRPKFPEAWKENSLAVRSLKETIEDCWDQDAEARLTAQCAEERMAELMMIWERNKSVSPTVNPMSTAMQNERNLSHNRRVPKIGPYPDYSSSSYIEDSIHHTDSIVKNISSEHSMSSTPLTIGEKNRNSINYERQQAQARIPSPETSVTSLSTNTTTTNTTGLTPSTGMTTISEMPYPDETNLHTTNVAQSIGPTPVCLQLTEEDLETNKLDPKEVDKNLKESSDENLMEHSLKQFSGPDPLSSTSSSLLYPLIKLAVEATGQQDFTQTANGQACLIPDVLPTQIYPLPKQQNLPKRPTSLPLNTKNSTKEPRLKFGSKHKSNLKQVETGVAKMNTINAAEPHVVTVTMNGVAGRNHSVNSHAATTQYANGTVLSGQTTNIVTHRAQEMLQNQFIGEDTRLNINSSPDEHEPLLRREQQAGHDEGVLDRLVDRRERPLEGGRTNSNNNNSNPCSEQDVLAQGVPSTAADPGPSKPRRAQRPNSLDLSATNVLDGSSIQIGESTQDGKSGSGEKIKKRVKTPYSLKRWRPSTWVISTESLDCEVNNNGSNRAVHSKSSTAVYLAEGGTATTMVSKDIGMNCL", "assay": "ThermoFisher SelectScreen LanthaScreen assay", "format": "binding", "conditions": "than CDD-1115"}, "[1]": {"assay": "Metabolic stability in human liver microsomes", "format": "in vitro ADME", "conditions": "compared with analogue (CDD-1115 for CDD-1281, CDD-1431 for CDD-1653)", "method_in_brief": "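Human liver microsomes (0.5 mg protein/mL) incubated at 37 °C with test compound (2.0 μM) and NADPH cofactor (1.0 mM). Samples taken at 0, 30 and 60 min, in duplicate. […] Half-life was compared with that of the paired structural analogue.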"}, "BMPR1A (ALK3)": {"target": "BMPR1A (ALK3) (Homo sapiens, UniProt P36894)", "sequence (P36894 24-532)": "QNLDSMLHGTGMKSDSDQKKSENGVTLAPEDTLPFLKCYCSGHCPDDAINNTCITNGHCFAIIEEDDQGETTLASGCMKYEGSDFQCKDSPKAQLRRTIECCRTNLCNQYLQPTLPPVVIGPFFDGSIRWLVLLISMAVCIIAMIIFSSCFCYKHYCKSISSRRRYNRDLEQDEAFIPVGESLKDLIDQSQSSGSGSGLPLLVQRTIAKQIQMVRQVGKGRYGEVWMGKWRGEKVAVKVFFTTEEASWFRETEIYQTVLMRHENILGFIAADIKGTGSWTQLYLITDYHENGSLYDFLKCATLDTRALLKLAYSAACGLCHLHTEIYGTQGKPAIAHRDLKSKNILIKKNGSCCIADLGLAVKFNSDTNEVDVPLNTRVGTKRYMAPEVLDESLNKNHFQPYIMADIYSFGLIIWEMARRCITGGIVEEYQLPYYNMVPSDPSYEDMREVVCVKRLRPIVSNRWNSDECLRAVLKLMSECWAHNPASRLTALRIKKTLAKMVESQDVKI", "assay": "ThermoFisher SelectScreen LanthaScreen assay", "format": "binding", "conditions": "ALK3 vs BMPR2"}, "[2]": {"tested_on": "pSMAD1/5 in human umbilical vein endothelial cells (HUVECs)", "assay": "pSMAD1/5 Western blot, BMP9-stimulated HUVECs", "format": "cell-based", "conditions": "25 μM, 30 min pretreatment, 0.5 ng/mL BMP9 15 min", "method_in_brief": "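HUVECs, about 3 × 10^5 per well, starved overnight in Kaighn's F-12 with 0.5% FBS and 30 μg/mL endothelial cell growth supplement. Pretreated with inhibitors for 30 min, then given 0.5 ng/mL BMP9 for 15 min. Lysed with protease and phosphatase inhibitors. SDS-PAGE immunoblot for pSMAD1/5, SMAD1, SMAD5 and GAPDH, with densitometry. n = 3 biological replicates; one-way ANOVA with Tukey post hoc test.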"}, "TGFBR1 (ALK5)": {"target": "T2, TGFBR1 (ALK5) (Homo sapiens, UniProt P36897)", "T2 sequence (P36897 34-503)": "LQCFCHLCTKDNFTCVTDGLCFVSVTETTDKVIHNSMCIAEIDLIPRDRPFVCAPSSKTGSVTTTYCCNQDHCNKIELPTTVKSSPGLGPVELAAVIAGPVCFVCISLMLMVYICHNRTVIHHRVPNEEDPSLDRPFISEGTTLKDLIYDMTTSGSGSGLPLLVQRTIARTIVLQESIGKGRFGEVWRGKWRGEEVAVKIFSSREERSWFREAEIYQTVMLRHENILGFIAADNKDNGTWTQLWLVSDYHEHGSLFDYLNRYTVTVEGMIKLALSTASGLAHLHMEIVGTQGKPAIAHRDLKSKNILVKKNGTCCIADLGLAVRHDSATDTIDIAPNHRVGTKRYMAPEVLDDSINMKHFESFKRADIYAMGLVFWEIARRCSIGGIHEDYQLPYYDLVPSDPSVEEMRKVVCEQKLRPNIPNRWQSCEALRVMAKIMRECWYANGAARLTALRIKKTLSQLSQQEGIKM", "assay": "ThermoFisher SelectScreen LanthaScreen assay", "format": "binding", "conditions": "ALK5 vs BMPR2"}, "[3]": {"assay": "Metabolic stability in mouse liver microsomes", "format": "in vitro ADME", "conditions": "compared with analogue (CDD-1115 for CDD-1281, CDD-1431 for CDD-1653)"}, "BMPR1B (ALK6)": {"target": "BMPR1B (ALK6) (Homo sapiens, UniProt O00238)", "sequence (O00238 14-502)": "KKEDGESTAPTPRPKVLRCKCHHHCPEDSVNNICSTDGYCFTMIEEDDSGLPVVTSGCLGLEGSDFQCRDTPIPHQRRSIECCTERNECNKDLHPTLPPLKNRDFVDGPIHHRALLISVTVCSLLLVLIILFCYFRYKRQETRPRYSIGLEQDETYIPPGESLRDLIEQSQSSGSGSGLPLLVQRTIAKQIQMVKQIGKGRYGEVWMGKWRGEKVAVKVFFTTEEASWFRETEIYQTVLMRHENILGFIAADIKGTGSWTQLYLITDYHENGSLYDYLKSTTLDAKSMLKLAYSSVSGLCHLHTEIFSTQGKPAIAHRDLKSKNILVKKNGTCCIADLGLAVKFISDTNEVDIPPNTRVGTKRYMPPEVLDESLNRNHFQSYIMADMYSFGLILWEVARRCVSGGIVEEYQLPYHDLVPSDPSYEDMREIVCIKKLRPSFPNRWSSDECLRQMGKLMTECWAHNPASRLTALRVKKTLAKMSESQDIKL", "assay": "ThermoFisher SelectScreen LanthaScreen assay", "format": "binding", "conditions": "ALK6 vs BMPR2"}}}
{"smiles": "NC(=O)c1cccc(CNC(=O)c2ccc3nc(-c4ccc5cnccc5c4)n(C4CCCC4)c3c2)c1", "note": "[CDD-1281, N-(3-Carbamoylbenzyl)-1-cyclopentyl-2-(isoquinolin-6-yl)-1H-benzo[d]imidazole-6-carboxamide]", "values": [{"measurement": "fold higher potency (IC50)", "setting": "BMPR2", "value": 1.5, "unit": "fold"}, {"measurement": "fold increase of half-life in HLM", "setting": "[1]", "value": 11.0, "unit": "fold"}, {"measurement": "selectivity", "setting": "BMPR1A (ALK3)", "value": ">830", "unit": "×"}, {"measurement": "phosphorylation of SMAD1/5 (pSMAD1/5)", "setting": "[2]", "value": "significantly decreased"}, {"measurement": "selectivity", "setting": "TGFBR1 (ALK5)", "value": ">830", "unit": "×"}, {"measurement": "fold increase of half-life in MLM", "setting": "[3]", "value": 3.5, "unit": "fold"}, {"measurement": "selectivity", "setting": "BMPR1B (ALK6)", "value": ">830", "unit": "×"}]}
